# Test results as given in article PMC8802302 (Journal of Medicinal Chemistry, 2021).
# Tests used:
# 16-member kinase panel = experiment: Eurofins custom enzymatic kinase panel, count of kinases inhibited; format: biochemical; settings: 16-member Eurofins panel, 1 μM
# In short: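 Radiometric kinase assays were run with ATP at Km. Each test compound was tested at a single concentration of 1 μM, in duplicate, against each panel kinase, with results as percent of control. The count is the number of kinases at ≤ 10 PoC, i.e. inhibited ≥ 90%.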
# [1] = tested on: 403 wild-type (WT) human kinases; experiment: DiscoverX scanMAX kinome-wide selectivity screen; format: binding; settings: 403 WT human kinases; for no. kinases with PoC < 10: DiscoverX scanMAX, 1 μM; for S10 (1 μM): Percentage of screened kinases with PoC values < 10 at 1 μM
# PAMPA permeability = format: in vitro ADME; settings: PBS pH 7.4, 5 h incubation
# In short: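 DMSO stocks of test compound were diluted in PBS pH 7.4 and added to the donor side of a precoated PAMPA plate, with PBS pH 7.4 as acceptor, for 5 h. Both compartments were quantified by chemiluminescent nitrogen detection against a calibration curve, with background nitrogen corrected. Effective permeability was calculated from donor and acceptor concentrations, using measured rather than assumed solubility.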
# TBK1 (NLuc-TBK1) = target: T1, TBK1 (NLuc-TBK1) (Homo sapiens, UniProt Q9UHD2); experiment: NanoBRET cellular target engagement assay; format: cell-based; settings: HEK293, 0.5 μM tracer K-5; n = 1 where no error, SEM n = 3
# T1 sequence (Q9UHD2 1-729): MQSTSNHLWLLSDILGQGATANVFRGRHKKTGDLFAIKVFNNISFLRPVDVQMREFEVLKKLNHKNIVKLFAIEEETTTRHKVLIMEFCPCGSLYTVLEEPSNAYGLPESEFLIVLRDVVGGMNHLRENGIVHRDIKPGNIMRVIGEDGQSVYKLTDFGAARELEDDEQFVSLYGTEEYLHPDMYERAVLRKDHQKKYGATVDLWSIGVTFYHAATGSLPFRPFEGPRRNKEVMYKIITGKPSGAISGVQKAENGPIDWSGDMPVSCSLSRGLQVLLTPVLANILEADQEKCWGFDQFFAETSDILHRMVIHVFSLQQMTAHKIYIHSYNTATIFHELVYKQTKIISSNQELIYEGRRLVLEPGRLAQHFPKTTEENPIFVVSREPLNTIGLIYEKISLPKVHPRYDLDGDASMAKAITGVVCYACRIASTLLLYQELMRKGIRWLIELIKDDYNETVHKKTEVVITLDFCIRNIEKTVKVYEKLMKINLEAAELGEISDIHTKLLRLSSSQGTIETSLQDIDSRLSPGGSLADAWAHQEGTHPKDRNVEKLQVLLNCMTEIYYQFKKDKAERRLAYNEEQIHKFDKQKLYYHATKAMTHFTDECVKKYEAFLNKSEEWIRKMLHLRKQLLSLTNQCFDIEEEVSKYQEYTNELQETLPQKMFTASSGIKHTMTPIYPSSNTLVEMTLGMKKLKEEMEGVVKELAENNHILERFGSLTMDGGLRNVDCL
# In short: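 HEK293 cells were grown in DMEM with 10% FBS at 37 °C under 5% CO2, passaged every 72 h with trypsin and kept below confluency. Cells expressed NanoLuc fusions (DRAK1-NLuc or NLuc-TBK1). Dose–response was run per the manufacturer's protocol, with 0.5 μM tracer K-9 for DRAK1 and 0.5 μM tracer K-5 for TBK1. SEM was reported where assays were repeated.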
# MARK4 (NLuc-MARK4) = target: T2, MARK4 (NLuc-MARK4) (Homo sapiens, UniProt Q96L34); experiment: NanoBRET cellular target engagement assay; format: cell-based; settings: HEK293, 0.5 μM tracer K-5; n = 1 where no error, SEM n = 2
# T2 sequence (Q96L34 1-752): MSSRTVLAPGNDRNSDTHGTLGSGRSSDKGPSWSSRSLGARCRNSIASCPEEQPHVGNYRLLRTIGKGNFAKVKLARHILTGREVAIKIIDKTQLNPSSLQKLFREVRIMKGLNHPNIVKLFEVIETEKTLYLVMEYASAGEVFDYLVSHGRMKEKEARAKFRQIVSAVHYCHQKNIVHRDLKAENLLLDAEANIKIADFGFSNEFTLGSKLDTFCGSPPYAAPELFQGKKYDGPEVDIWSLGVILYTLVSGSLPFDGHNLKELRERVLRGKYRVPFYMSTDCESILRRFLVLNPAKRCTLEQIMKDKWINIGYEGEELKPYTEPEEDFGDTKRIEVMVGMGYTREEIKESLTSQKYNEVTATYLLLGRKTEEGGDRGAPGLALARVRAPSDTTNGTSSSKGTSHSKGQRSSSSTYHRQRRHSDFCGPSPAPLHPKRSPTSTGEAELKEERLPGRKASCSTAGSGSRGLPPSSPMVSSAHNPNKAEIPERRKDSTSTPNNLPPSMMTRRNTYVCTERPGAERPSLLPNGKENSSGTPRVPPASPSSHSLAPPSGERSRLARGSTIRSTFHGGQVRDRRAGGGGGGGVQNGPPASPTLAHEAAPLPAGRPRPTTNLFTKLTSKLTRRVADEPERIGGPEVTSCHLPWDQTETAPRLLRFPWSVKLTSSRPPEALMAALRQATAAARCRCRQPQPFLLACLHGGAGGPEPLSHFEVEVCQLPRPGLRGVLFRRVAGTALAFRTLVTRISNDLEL
# DRAK1 (DRAK1-NLuc) = target: T3, DRAK1 (DRAK1-NLuc) (Homo sapiens, UniProt Q9UEE5); experiment: NanoBRET cellular target engagement assay; format: cell-based; settings: HEK293, 0.5 μM tracer K-9; n = 1 where no error, SEM n = 3
# T3 sequence (Q9UEE5 1-414): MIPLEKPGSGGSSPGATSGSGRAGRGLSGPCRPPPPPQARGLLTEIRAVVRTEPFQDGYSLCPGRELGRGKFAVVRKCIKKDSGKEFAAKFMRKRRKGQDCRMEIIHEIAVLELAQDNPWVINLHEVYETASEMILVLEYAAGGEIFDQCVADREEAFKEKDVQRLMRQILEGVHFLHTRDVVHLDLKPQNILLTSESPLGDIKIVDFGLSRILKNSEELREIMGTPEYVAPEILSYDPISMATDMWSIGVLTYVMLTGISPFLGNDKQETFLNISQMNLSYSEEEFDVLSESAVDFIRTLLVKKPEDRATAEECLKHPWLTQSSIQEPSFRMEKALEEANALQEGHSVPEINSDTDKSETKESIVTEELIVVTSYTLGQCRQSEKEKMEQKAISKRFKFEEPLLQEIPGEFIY
# MARK3 (NLuc-MARK3) = MARK3 (NLuc-MARK3) (Homo sapiens, UniProt P27448); experiment: NanoBRET cellular target engagement assay; format: cell-based; settings: HEK293, 0.5 μM tracer K-9; n = 1 where no error, SEM n = 2
# MARK3 (NLuc-MARK3), sequence (P27448 whole entry): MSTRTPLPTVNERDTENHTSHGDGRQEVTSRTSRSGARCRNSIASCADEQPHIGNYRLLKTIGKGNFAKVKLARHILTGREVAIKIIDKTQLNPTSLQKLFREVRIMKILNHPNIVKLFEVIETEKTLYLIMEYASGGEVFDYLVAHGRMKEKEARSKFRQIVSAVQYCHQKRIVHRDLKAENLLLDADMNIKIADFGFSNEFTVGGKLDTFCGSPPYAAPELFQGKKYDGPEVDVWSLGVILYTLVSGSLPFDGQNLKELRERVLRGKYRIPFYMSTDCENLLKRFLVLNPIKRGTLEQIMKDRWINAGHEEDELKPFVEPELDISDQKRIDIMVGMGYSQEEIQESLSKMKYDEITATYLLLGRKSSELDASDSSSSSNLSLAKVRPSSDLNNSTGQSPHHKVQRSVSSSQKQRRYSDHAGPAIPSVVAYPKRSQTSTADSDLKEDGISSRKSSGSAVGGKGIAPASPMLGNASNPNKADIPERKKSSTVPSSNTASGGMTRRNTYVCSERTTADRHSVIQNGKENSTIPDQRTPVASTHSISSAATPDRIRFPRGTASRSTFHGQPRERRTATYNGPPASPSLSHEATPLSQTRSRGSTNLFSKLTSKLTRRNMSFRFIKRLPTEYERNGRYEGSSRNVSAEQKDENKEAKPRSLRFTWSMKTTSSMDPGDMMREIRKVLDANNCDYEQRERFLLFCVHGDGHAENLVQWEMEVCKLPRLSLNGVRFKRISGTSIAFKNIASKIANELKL
no. kinases ≤ 10 PoC in enzyme panel (16-member kinase panel),"Pe (permeability coefficient, PAMPA) (PAMPA permeability)",TBK1 NanoBRET IC50 (TBK1 (NLuc-TBK1)),MARK4 NanoBRET IC50 (MARK4 (NLuc-MARK4)),DRAK1 NanoBRET IC50 (DRAK1 (DRAK1-NLuc)),MARK3 NanoBRET IC50 (MARK3 (NLuc-MARK3)),SMILES,no. kinases with PoC < 10 [1],S10 (1 μM) [1]
1,below the limit of quantitation,submicromolar,,,,"Cc1nn(CC(F)(F)F)cc1Nc1ncc(Br)c(NCc2ccc(S(N)(=O)=O)cc2)n1 [GSK8612, 4-(((5-Bromo-2-((3-methyl-1-(2,2,2-trifluoroethyl)-1H-pyrazol-4-yl)amino)pyrimidin-4-yl)-amino)methyl)benzenesulfonamide, reference compound]",8,
14,low permeability,,,,,"O=C(Nc1cccc(Nc2ncc(Br)c(NCCc3cnc[nH]3)n2)c1)N1CCCC1 [BX-912, reference compound]",,
12,,,,submicromolar,,"O=C(NCCCNc1nc(Nc2cccc(CN3CCOCC3)c2)ncc1C1CC1)C1CCC1 [MRT67307, reference compound]",,
13,,,,,,"CN1CCc2cc(Nc3ncc(C4CC4)c(NCCCNC(=O)C4CCC4)n3)ccc2C1 [MRT68921, reference compound]",,

# Further lines, the compound ahead of its results:
SMILES,no. kinases ≤ 10 PoC in enzyme panel (16-member kinase panel),"Pe (permeability coefficient, PAMPA) (PAMPA permeability)",TBK1 NanoBRET IC50 (TBK1 (NLuc-TBK1)),MARK4 NanoBRET IC50 (MARK4 (NLuc-MARK4)),DRAK1 NanoBRET IC50 (DRAK1 (DRAK1-NLuc)),MARK3 NanoBRET IC50 (MARK3 (NLuc-MARK3)),no. kinases with PoC < 10 [1],S10 (1 μM) [1]
"NS(=O)(=O)c1ccc(CNc2nc(Nc3cccc(CN4CCOCC4)c3)ncc2Br)cc1 [Compound 6, 4-(((5-Bromo-2-((3-(morpholinomethyl)phenyl)amino)pyrimidin-4-yl)amino)methyl)benzenesulfonamide]",4,below the limit of quantitation,,,,,19,
"Cc1nn(CC(F)(F)F)cc1Nc1ncc(Br)c(NCCc2cnc[nH]2)n1 [Compound 10, N^4-(2-(1H-Imidazol-5-yl)ethyl)-5-bromo-N^2-(3-methyl-1-(2,2,2-trifluoroethyl)-1H-pyrazol-4-yl)pyrimidine-2,4-diamine]",0,,,,,,28,0.069
"c1cc(CN2CCOCC2)cc(Nc2ncc(C3CC3)c(NCCc3c[nH]cn3)n2)c1 [Compound 14, N^4-(2-(1H-Imidazol-4-yl)ethyl)-5-cyclopropyl-N^2-(3-(morpholinomethyl)phenyl)pyrimidine-2,4-diamine]",6,low permeability,,submicromolar,,,27,0.067
"O=C(NCCCNc1nc(Nc2cccc(NC(=O)N3CCCC3)c2)ncc1C1CC1)C1CCC1 [Compound 22, N-(3-((4-((3-(Cyclobutanecarboxamido)propyl)amino)-5-cyclopropylpyrimidin-2-yl)amino)-phenyl)pyrrolidine-1-carboxamide]",9,low permeability,,submicromolar,submicromolar,,30,0.074
"c1cc(CN2CCOCC2)cc(Nc2nccc(NCCc3cnc[nH]3)n2)c1 [Compound 20, N^4-(2-(1H-Imidazol-5-yl)ethyl)-N^2-(3-(morpholinomethyl)phenyl)pyrimidine-2,4-diamine]",1,,,,,,9,0.022
"Brc1cnc(Nc2cccc(CN3CCOCC3)c2)nc1NCCc1c[nH]cn1 [Compound 9, N^4-(2-(1H-Imidazol-4-yl)ethyl)-5-bromo-N^2-(3-(morpholinomethyl)phenyl)pyrimidine-2,4-diamine]",13,low permeability,,submicromolar,submicromolar,submicromolar,94,0.233
"Cc1nn(CC(F)(F)F)cc1Nc1nccc(NCc2ccc(S(N)(=O)=O)cc2)n1 [Compound 12, 4-(((2-((3-Methyl-1-(2,2,2-trifluoroethyl)-1H-pyrazol-4-yl)amino)pyrimidin-4-yl)amino)methyl)benzenesulfonamide]",0,below the limit of quantitation,,,,,1,
"Cc1nn(CC(F)(F)F)cc1Nc1nccc(NCCCNC(=O)C2CCC2)n1 [Compound 8, N-(3-((2-((3-Methyl-1-(2,2,2-trifluoroethyl)-1H-pyrazol-4-yl)amino)pyrimidin-4-yl)amino)-propyl)cyclobutanecarboxamide]",0,,,,,,1,
"Cc1nn(CC(F)(F)F)cc1Nc1ncc(Br)c(NCCCNC(=O)C2CCC2)n1 [Compound 7, N-(3-((5-Bromo-2-((3-methyl-1-(2,2,2-trifluoroethyl)-1H-pyrazol-4-yl)amino)pyrimidin-4-yl)amino)propyl)cyclobutanecarboxamide]",7,,submicromolar,,submicromolar,,62,0.154
"NS(=O)(=O)c1ccc(CNc2nc(Nc3cccc(NC(=O)N4CCCC4)c3)ncc2C2CC2)cc1 [Compound 21, N-(3-((5-Cyclopropyl-4-((4-sulfamoylbenzyl)amino)pyrimidin-2-yl)amino)phenyl)pyrrolidine-1-carboxamide]",1,,,,,,1,
"NS(=O)(=O)c1ccc(CNc2nc(Nc3cccc(CN4CCOCC4)c3)ncc2C2CC2)cc1 [Compound 11, 4-(((5-Cyclopropyl-2-((3-(morpholinomethyl)phenyl)amino)pyrimidin-4-yl)amino)methyl)-benzenesulfonamide]",1,low permeability,,,,,3,0.007
